Measured values reported in ChEMBL document CHEMBL1138889, “Development of N-2,4-pyrimidine-N-phenyl-N'-phenyl ureas as inhibitors of tumor necrosis factor alpha (TNF-alpha) synthesis. Part 1” (Bioorg Med Chem Lett, 2006).

Assays:
[1] = target: T1, Mitogen-activated protein kinase 14 (Homo sapiens, UniProt Q16539); experiment: Inhibition of LPS-stimulated TNFalpha production in human THP1 cells; format: functional, cell-based, THP-1
Procedure, shortened: (§1)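 THP-1 human monocytic cells, in duplicate cultures, were preincubated with or without inhibitor for 15 min. TNF-α release was then stimulated with LPS at 1 µg/ml final. Secreted TNF-α was quantified by ELISA 4 h after stimulation. Cell viability after the 4 h incubation was assessed by MTS assay.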

[2] = target: T1, Mitogen-activated protein kinase 14; experiment: Inhibition of LPS-stimulated TNFalpha production in human THP1 cells at 1 uM; format: functional, cell-based; details: THP-1; procedure, shortened: as §1

T1 sequence (Q16539 whole entry): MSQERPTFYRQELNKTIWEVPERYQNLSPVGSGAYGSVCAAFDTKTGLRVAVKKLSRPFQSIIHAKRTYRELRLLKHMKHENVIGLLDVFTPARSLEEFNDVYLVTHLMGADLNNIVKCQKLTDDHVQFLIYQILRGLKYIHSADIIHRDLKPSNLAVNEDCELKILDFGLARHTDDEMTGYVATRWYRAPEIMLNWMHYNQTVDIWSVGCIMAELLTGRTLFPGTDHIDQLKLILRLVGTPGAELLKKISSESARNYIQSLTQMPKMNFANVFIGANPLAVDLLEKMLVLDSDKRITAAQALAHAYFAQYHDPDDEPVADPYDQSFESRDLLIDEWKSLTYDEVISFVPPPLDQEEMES

| SMILES | IC50 [1] [nM] | inhibition [2] [%] |
| --- | --- | --- |
| COC[C@H](C)Nc1nccc(N(C(=O)Nc2ccccc2C)c2ccccc2)n1 | 1000 |  |
| CCCS(=O)(=O)N1CCC(Nc2nccc(N(C(=O)Nc3ccccc3Cl)c3ccc(F)cc3)n2)CC1 | 1420 |  |
| COC[C@H](C)Nc1nccc(N(C(=O)Nc2ccccc2C)c2ccc(F)cc2)n1 | 3650 |  |
| C[C@H](Nc1nccc(N(C(=O)Nc2ccccc2Cl)c2cccc(F)c2)n1)c1ccccc1 | 6160 |  |
| COC[C@H](C)Nc1nccc(N(C)C(=O)Nc2ccccc2C)n1 | > 5000 |  |
| C[C@H](Nc1nccc(N(C(=O)Nc2ccccc2Cl)c2ccc(F)cc2)n1)c1ccccc1 (stereo in doubt; 5i) | > 5000 |  |
| C[C@H](Nc1nccc(N(C(=O)Nc2ccccc2Cl)c2ccc(F)cc2)n1)c1ccccc1 (stereo in doubt; 5h) | 843 |  |
| COc1ccc(N(C(=O)Nc2ccccc2C)c2ccnc(N[C@@H](C)C(C)(C)O)n2)cc1 | 135 |  |
| COC[C@H](C)Nc1nccc(N(C(=O)Nc2ccc(C(F)(F)F)cc2)c2ccc(F)cc2)n1 | > 5000 |  |
| COc1ccc(N(C(=O)Nc2ccccc2Cl)c2ccnc(N[C@@H](C)C(C)(C)O)n2)cc1 | 92 |  |
| O=C(Nc1ccccc1Cl)N(c1ccc(F)cc1)c1ccnc(N2CCOCC2)n1 | > 5000 |  |
| Cc1ccccc1NC(=O)N(c1ccc(F)cc1)c1ccnc(N[C@@H](C)C(C)(C)O)n1 | 176 |  |
| CCOC(=O)N1CCC(Nc2nccc(N(C(=O)Nc3ccccc3Cl)c3ccc(F)cc3)n2)CC1 | 3610 |  |
| CN1CCN(c2nccc(N(C(=O)Nc3ccccc3Cl)c3ccc(F)cc3)n2)CC1 | > 5000 |  |
| COC[C@H](C)Nc1nccc(N(C(=O)Nc2ccccc2Cl)c2ccc(F)cc2)n1 | 3100 |  |
| C[C@H](Nc1nccc(N(C(=O)Nc2c(Cl)cccc2Cl)c2ccc(F)cc2)n1)C(C)(C)O |  | 63 |
| COC[C@H](C)Nc1nccc(N(C(=O)Nc2ccccc2Cl)c2ccc(N(C)C)cc2)n1 | > 5000 |  |
| C[C@H](Nc1nccc(N(C(=O)Nc2ccccc2Cl)c2ccccc2)n1)C(C)(C)O | 718 |  |
| O=C(Nc1ccccc1Cl)N(c1ccc(F)cc1)c1ccnc(NC2CCOCC2)n1 | 539 |  |
| COC[C@H](C)Nc1nccc(N(C(=O)Nc2ccccc2F)c2ccc(F)cc2)n1 | 2880 |  |
| C[C@H](Nc1nccc(N(C(=O)Nc2ccccc2Cl)c2ccc(F)cc2)n1)C(C)(C)O | 122 |  |
| Cc1ccccc1NC(=O)N(c1ccc(N(C)C)cc1)c1ccnc(N[C@@H](C)c2ccccc2)n1 | > 5000 |  |
| COCC(C)Nc1nccc(N(N)C(=O)Nc2ccccc2Cl)n1 (single isomer, unassigned) | > 5000 |  |
